Active and inactive are the calls of the source. The rule behind the calls is not given here.
Key:
[1] = system: Mus musculus; assay: Effect on learning and memory process in CD1 albino mouse assessed as improvement in retention latency at 30 mg/kg, po after 24 hrs by passive avoidance test; type: functional, organism-based; parameters: dose 30 mg/kg
Outline: (§1)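 Passive avoidance test in male CD-1 mice. Compounds were given po 30 min before training, and retention latency was tested 24 h later. n = 9-11 per group, mean ± SEM.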

[2] = Displacement of [3H]Ro15-1788 from GABA(A) receptor benzodiazepine site in bovine brain membrane; type: cell membranes, Bos taurus
Outline: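 Bovine cerebral cortex membranes were diluted in 50 mM Tris-citrate pH 7.4 and used for [3H]Ro15-1788 displacement, with at least six test concentrations. Five experiments were run in triplicate. IC50 came from iterative curve fitting and Ki from Cheng-Prusoff, reported as mean ± SEM. Ki was derived only where inhibition at 10 μM exceeded 80%.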

[3] = system: Mus musculus; assay: Anxiolytic activity in CD1 albino mouse at 10 mg/kg, po by light/dark box test; type: functional, organism-based; parameters: dose 10 mg/kg
Outline: (§2)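 Male CD-1 mice dosed po in 1% CMC 30 min before the light-dark box test. Each mouse was placed in the centre of the lit area facing away from the dark side and explored for 5 min. Transfers between compartments and time spent in the light were scored. n = 9-10 per group, mean ± SEM.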

[4] = system: Mus musculus; assay: Effect on learning and memory process in CD1 albino mouse assessed as improvement in retention latency at 10 mg/kg, po after 24 hrs by passive avoidance test; type: functional, organism-based; parameters: dose 10 mg/kg; outline: as §1
[5] = system: Mus musculus; assay: Anticonvulsant activity in CD1 albino mouse assessed as protection against pentylenetetrazole-induced shock and convulsion at 10 mg/kg, ip treated after 30 mins of pentylenetetrazole measured for 30 mins; type: functional; conditions: route intraperitoneal
[6] = system: Mus musculus; assay: Effect on learning and memory process in CD1 albino mouse assessed as improvement in retention latency at 3 mg/kg, po after 24 hrs by passive avoidance test; type: functional, organism-based; parameters: dose 3 mg/kg; outline: as §1
[7] = system: Mus musculus; assay: Effect on learning and memory process in CD1 albino mouse assessed as improvement in retention latency at 100 mg/kg, po after 24 hrs by passive avoidance test; type: functional, organism-based; parameters: dose 100 mg/kg
Outline: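 Passive avoidance in male CD-1 mice; flumazenil suspended in 1% carboxymethylcellulose, dosed 30 min before training; retention test 24 h later, retention latency recorded. 9-11 mice per group; mean ± SEM versus control.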

[8] = organism: Bos taurus; assay: Displacement of [3H]Ro15-1788 from GABA(A) receptor benzodiazepine site in bovine brain membrane at 10 uM; type: cell membranes
Outline: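 Percent inhibition of specific [3H]Ro15-1788 binding to bovine cerebral cortex membranes in 50 mM Tris-citrate pH 7.4, measured with test compound at 10 μM.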

[9] = system: Mus musculus; assay: Toxicity in CD1 albino mouse assessed as myorelaxant activity over 35 mins at 30 mg/kg, po by grip-strength meter assay; type: organism-based; parameters: dose 30 mg/kg, route oral; conditions: in vivo
Outline: (§3)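 Grip-strength meter test in male CD-1 mice given compound po in 1% CMC 30 min before testing. Grip force was read in g at 35 min. Values are mean ± SEM.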

[10] = system: Mus musculus; assay: Anxiolytic activity in CD1 albino mouse assessed as sleeping time at 10 mg/kg, po pretreated 30 mins before test; type: functional
Outline: (§4)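 Male CD-1 mice given compound po in 1% carboxymethylcellulose 30 min before ethanol (4 g/kg ip). Sleep time is the duration of loss of righting reflex, capped at 210 min. Values are mean ± SEM of treated mice.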

[11] = system: Mus musculus; assay: Toxicity in CD1 albino mouse assessed as number of falls from rod over 30 seconds at 10 mg/kg, po after 25 mins of drug administration by rotarod test; type: organism-based; parameters: dose 10 mg/kg, route oral; conditions: in vivo
Outline: (§5)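 Rota-rod test in male CD-1 mice dosed po in 1% CMC. Falls from the rod were counted over 30 s, 25 min after dosing. Methods give the rod speed as 24 rpm; the table gives 16 rpm. Values are mean ± SEM.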

[12] = system: Mus musculus; assay: Effect on duration of loss of righting reflex in ethanol-induced in CD1 albino mouse at 3 mg/kg, po preincubated 30 mins before ethanol challenge; type: functional, organism-based; parameters: dose 3 mg/kg; outline: as §4
[13] = system: Mus musculus; assay: Anxiolytic activity in CD1 albino mouse assessed as sleeping time at 3 mg/kg, po pretreated 30 mins before test; type: functional; outline: as §4
[14] = system: Mus musculus; assay: Effect on duration of loss of righting reflex in ethanol-induced in CD1 albino mouse at 10 mg/kg, po preincubated 30 mins before ethanol challenge; type: functional, organism-based; parameters: dose 10 mg/kg; outline: as §4
[15] = system: Mus musculus; assay: Anxiolytic activity in CD1 albino mouse at 10 mg/kg, po by light/dark box test in presence of 100 mg/kg, po flumazenil; type: functional, organism-based
[16] = system: Mus musculus; assay: Toxicity in CD1 albino mouse assessed as number of falls from rod over 30 seconds at 30 mg/kg, po after 25 mins of drug administration by rotarod test; type: organism-based; parameters: dose 30 mg/kg, route oral; conditions: in vivo; outline: as §5
[17] = system: Mus musculus; assay: Toxicity in CD1 albino mouse assessed as myorelaxant activity over 35 mins at 10 mg/kg, po by grip-strength meter assay; type: organism-based; parameters: dose 10 mg/kg, route oral; conditions: in vivo; outline: as §3
[18] = system: Mus musculus; assay: Anticonvulsant activity in CD1 albino mouse assessed as protection against pentylenetetrazole-induced shock and convulsion at 30 mg/kg, ip treated after 30 mins of pentylenetetrazole measured for 30 mins; type: functional; conditions: route intraperitoneal
[19] = system: Mus musculus; assay: Anxiolytic activity in CD1 albino mouse at 30 mg/kg, po by light/dark box test; type: functional, organism-based; parameters: dose 30 mg/kg; outline: as §2
[20] = system: Mus musculus; assay: Toxicity in CD1 albino mouse at 10 mg/kg, po in presence of 100 mg/kg, po flumazenil; type: organism-based; conditions: in vivo
[21] = system: Mus musculus; assay: Anxiolytic activity in CD1 albino mouse at 3 mg/kg, po by light/dark box test; type: functional, organism-based; parameters: dose 3 mg/kg; outline: as §2
[22] = system: Mus musculus; assay: Anxiolytic activity in CD1 albino mouse assessed as sleeping time at 1 mg/kg, ip pretreated 20 mins before test; type: functional; conditions: route intraperitoneal
Outline: (§6)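 Male CD-1 mice given diazepam ip (suspended in 1% carboxymethylcellulose) 20 min before test. Ethanol 4 g/kg ip injected […]; duration of loss of righting reflex taken as sleep time, capped at 210 min. Mean ± SEM; ANOVA with Scheffe post hoc test versus 1% CMC controls.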

[23] = system: Mus musculus; assay: Anxiolytic activity in CD1 albino mouse assessed as sleeping time at 0.3 mg/kg, ip pretreated 20 mins before test; type: functional; conditions: route intraperitoneal; outline: as §6

SMILES: [O-][n+]1nc2c(I)cnn2c2cc(OC(F)F)ccc21
- Activity [1]: inactive
- Ki [2]: 2.47 nM
- Activity [3]: Active
- Activity [4]: inactive
- Activity [5]: 0%
- Activity [6]: inactive

SMILES: [O-][n+]1nc2c(F)cnn2c2cc(OCc3ccncc3)ccc21
- Ki [2]: 381 nM

SMILES: COc1ccccc1COc1ccc2c(c1)n1ncc(F)c1n[n+]2[O-]
- Ki [2]: 3.19 nM

SMILES: CCOC(=O)c1cnn2c1nnc1ccc(OC(F)F)cc12
- Ki [2]: 51.7 nM

SMILES: O=C(OCc1cccs1)c1cnn2c1nnc1ccc(OC(F)F)cc12
- Ki [2]: 1.04 nM

SMILES: CCOC(=O)c1ncn2c1CN(C)C(=O)c1cc(F)ccc1-2
- Activity [7]: Active

SMILES: COc1ccccc1C(=O)c1cnn2c1n[n+]([O-])c1ccc(C(F)(F)F)cc12
- Ki [2]: 1540 nM

SMILES: [O-][n+]1nc2c(Br)cnn2c2ccc(C(F)(F)F)cc21
- inhibition [8]: 38%

SMILES: [O-][n+]1nc2c(Br)cnn2c2cc(C(F)(F)F)ccc21
- Ki [2]: 139 nM

SMILES: CCOC(=O)c1cnn2c1n[n+]([O-])c1cc(C(F)(F)F)ccc12
- inhibition [8]: 3%

SMILES: O=C(OCc1cccs1)c1cnn2c1n[n+]([O-])c1cc(C(F)(F)F)ccc12
- inhibition [8]: 34%

SMILES: O=C(c1cccs1)c1cnn2c1n[n+]([O-])c1ccc(C(F)(F)F)cc12
- Ki [2]: 164 nM

SMILES: [O-][n+]1nc2c(Cl)cnn2c2cc(C(F)(F)F)ccc21
- Ki [2]: 175 nM

SMILES: COc1ccccc1COC(=O)c1cnn2c1n[n+]([O-])c1ccc(C(F)(F)F)cc12
- Activity [9]: 48.5 g
- Time [10]: 54.3 s
- Ki [2]: 5.8 nM
- Activity [11]: 0.2
- Activity [12]: inactive
- Time [13]: 36.2 s
- Activity [14]: inactive
- Activity [15]: inactive
- Activity [3]: Active
- Activity [4]: inactive
- Activity [16]: 0.2
- Activity [17]: 51.7 g
- Activity [18]: 0%
- Activity [5]: 0%

SMILES: [O-][n+]1nc2c(F)cnn2c2cc(OCc3ccccc3OC(F)(F)F)ccc21
- inhibition [8]: 27%

SMILES: FC(F)Oc1ccc2nnc3c(I)cnn3c2c1
- Ki [2]: 5.01 nM

SMILES: [O-][n+]1nc2c(-c3ccoc3)cnn2c2cc(C(F)(F)F)ccc21
- Ki [2]: 112 nM

SMILES: [O-][n+]1nc2c(-c3ccsc3)cnn2c2cc(C(F)(F)F)ccc21
- Ki [2]: 192 nM

SMILES: [O-][n+]1nc2c(F)cnn2c2cc(OCc3ccco3)ccc21
- Ki [2]: 129 nM

SMILES: CCOC(=O)c1cnn2c1n[n+]([O-])c1ccc(C(F)(F)F)cc12
- Ki [2]: 316 nM

SMILES: O=C(OCc1cccs1)c1cnn2c1n[n+]([O-])c1ccc(C(F)(F)F)cc12
- Activity [9]: 57.9 g
- Time [10]: 40.8 s
- Ki [2]: 10 nM
- Activity [11]: 0.1
- Activity [12]: inactive
- Time [13]: 48.6 s
- Activity [19]: Active
- Activity [14]: inactive
- Activity [3]: Active
- Activity [20]: Non-toxic
- Activity [4]: Active
- Activity [16]: 0.2
- Activity [17]: 52.6 g
- Activity [21]: Active
- Activity [18]: 0%
- Activity [5]: 0%
- Activity [6]: Active

SMILES: [O-][n+]1nc2c(-c3cccs3)cnn2c2cc(C(F)(F)F)ccc21
- Ki [2]: 57 nM

SMILES: [O-][n+]1nc2c(F)cnn2c2cc(OCc3cccs3)ccc21
- Ki [2]: 93.3 nM

SMILES: CCOC(=O)c1cnn2c1n[n+]([O-])c1ccc(OC(F)F)cc12
- Ki [2]: 5.75 nM

SMILES: CN1C(=O)CN=C(c2ccccc2)c2cc(Cl)ccc21 [DIAZEPAM]
- Ki [2]: 10 nM
- Time [22]: 14.5 s
- Time [23]: 134.5 s

SMILES: COc1ccccc1COC(=O)c1cnn2c1n[n+]([O-])c1cc(C(F)(F)F)ccc12
- inhibition [8]: 38%

SMILES: [O-][n+]1nc2c(F)cnn2c2cc(Cl)ccc21
- inhibition [8]: 50%

SMILES: [O-][n+]1nc2c(I)cnn2c2cc(C(F)(F)F)ccc21
- Ki [2]: 18 nM

SMILES: C#CCOc1ccc2c(c1)n1ncc(F)c1n[n+]2[O-]
- Ki [2]: 268 nM
